Measurements from ChEMBL document CHEMBL1141950, “Rapamycin analogs with reduced systemic exposure” (Bioorg Med Chem Lett, 2005).

Experiments:
Rattus norvegicus [1] = organism: Rattus norvegicus; experiment: Efficacy in T-cell mediated inflammatory response by delayed type hypersensitivity model in Sprague-Dawley rat; format: functional
[2] = Tmax in male Sprague-Dawley rat administered with 2.5 mg/kg, po; format: ADME, organism-based; design: dose 2.5 mg/kg, route oral; settings: in vivo
Rattus norvegicus [3] = organism: Rattus norvegicus; experiment: Efficacy in CD4+ T-cell mediated experimental autoimmune encephalomyelitis model in Lewis rat; format: functional
Method in brief: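 Rat EAE induced by subcutaneous injection of homogenized isologous spinal cord in modified complete Freund's adjuvant; value reported with range and n.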

Rattus norvegicus [4] = organism: Rattus norvegicus; experiment: Efficacy in T-cell mediated adjuvant arthritis model in Lewis rat; format: functional
[5] = Half life in male Sprague-Dawley rat administered with 2.5 mg/kg, po; format: ADME, organism-based; design: dose 2.5 mg/kg, route oral; settings: in vivo
[6] = Oral bioavailability in male Sprague-Dawley rat administered with 2.5 mg/kg, po; format: ADME, organism-based; settings: in vivo
[7] = Half life in human in a multiple dose escalation study; format: ADME, organism-based; settings: in vivo
[8] = AUC in male Sprague-Dawley rat administered with 2.5 mg/kg, po; format: ADME, organism-based; design: dose 2.5 mg/kg, route oral; settings: plasma
[9] = Cmax in male Sprague-Dawley rat administered with 2.5 mg/kg, po; format: ADME, organism-based; design: dose 2.5 mg/kg, route oral; settings: in vivo
T-cell [10] = experiment: T-cell antiproliferative activity in human mixed lymphocyte reaction; format: functional, cell-based
Method in brief: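 Human mixed lymphocyte reaction carried out in serum-containing medium; IC50 given as mean ± SEM for n determinations.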

T-cell [11] = experiment: Antiproliferative activity in Lewis rat lymph node cells in rat mixed lymphocyte reaction; format: functional, cell-based
Method in brief: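 Rat mixed lymphocyte reaction run serum free: Lewis rat lymph node cells (responders) stimulated by Brown–Norway splenocytes; IC50 reported as mean ± SEM of n determinations.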

| Compound | ED50 (Rattus norvegicus [1]) | Tmax [2] | ED50 (Rattus norvegicus [3]) | ED50 (Rattus norvegicus [4]) | half-life [5] | bioavailability [6] | half-life [7] | AUC [8] | Cmax [9] | IC50 (T-cell [10]) | IC50 (T-cell [11]) |
| --- | --- | --- | --- | --- | --- | --- | --- | --- | --- | --- | --- |
| CO[C@H]1C[C@@H]2CC[C@@H](C)[C@@](O)(O2)C(=O)C(=O)N2CCCC[C@H]2C(=O)O[C@H]([C@H](C)C[C@@H]2CC[C@@H](O)[C@H](OC)C2)CC(=O)[C@H](C)/C=C(\C)[C@@H](O)[C@@H](OC)C(=O)[C@H](C)C[C@H](C)/C=C/C=C/C=C/1C [SIROLIMUS] | 0.5 mg/kg | 0.5 h | 0.3 mg/kg | 0.2 mg/kg | 33.4 h | 43.2% | 63 h | 559 ng·h/mL | 50.8 ng/mL | 1.6 nM | 2600 nM |
| CO[C@H]1C[C@@H]2CC[C@@H](C)[C@@](O)(O2)C(=O)C(=O)N2CCCC[C@H]2C(=O)O[C@H]([C@H](C)C[C@@H]2CC[C@H](n3cnnn3)[C@H](OC)C2)CC(=O)[C@H](C)/C=C(\C)[C@@H](O)[C@@H](OC)C(=O)[C@H](C)C[C@H](C)/C=C/C=C/C=C/1C [ZOTAROLIMUS] | 1.7 mg/kg | 0.4 h | 1.2 mg/kg | 0.7 mg/kg | 7.9 h | 12.1% | 25 h | 163 ng·h/mL | 46.7 ng/mL | 2 nM | 1400 nM |
| CO[C@H]1C[C@@H]2CC[C@@H](C)[C@@](O)(O2)C(=O)C(=O)N2CCCC[C@H]2C(=O)O[C@H]([C@H](C)C[C@@H]2CC[C@H](n3ncnn3)[C@H](OC)C2)CC(=O)[C@H](C)/C=C(\C)[C@@H](O)[C@@H](OC)C(=O)[C@H](C)C[C@H](C)/C=C/C=C/C=C/1C | 2 mg/kg | – | – | – | – | – | – | – | – | 3.3 nM | 1500 nM |
| CO[C@H]1C[C@@H]2CC[C@@H](C)[C@@](O)(O2)C(=O)C(=O)N2CCCC[C@H]2C(=O)OC([C@H](C)C[C@@H]2CC[C@@H](OC(=O)N(C)OC)[C@H](OC)C2)CC(=O)[C@H](C)/C=C(\C)[C@@H](O)[C@@H](OC)C(=O)[C@H](C)C[C@H](C)/C=C/C=C/C=C/1C (stereo not given in full) | 0.4 mg/kg | 0.4 h | 0.5 mg/kg | 0.3 mg/kg | 8.7 h | 6.2% | – | 132 ng·h/mL | 29.7 ng/mL | 5.9 nM | 2500 nM |
